Data published in ChEMBL document CHEMBL2434966, “Novel N-4-piperazinyl-ciprofloxacin-chalcone hybrids: synthesis, physicochemical properties, anticancer and topoisomerase I and II inhibitory activity” (Eur J Med Chem, 2013).

What was measured:
Format in all cases: functional
[1] = system: A549; assay: Growth inhibition of human A549/ATCC cells after 48 hrs by sulforhodamine B assay; conditions: A549, 48 h
How it was run: (§1)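 NCI 60-panel five-dose test at 10-fold dilutions, 10^-4 to 10^-8 M, with 48 h continuous exposure and SRB protein read-out. Percent growth derived from time-zero, untreated-control and treated absorbances. GI50 is the concentration where [(Ti-Tz)/(C-Tz)]×100 = 50. TGI is taken at Ti = Tz. LC50 is taken at [(Ti-Tz)/Tz]×100 = -50.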

[2] = system: CAKI-1; assay: Growth inhibition of human CAKI-1 cells assessed as cell growth at 10^-5 M after 48 hrs by sulforhodamine B assay; conditions: CAKI-1, 48 h, read-out: Activity
How it was run: (§2)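 NCI 60-cell-line primary screen. Single concentration of 10^-5 M, 48 h incubation. End point by sulforhodamine B protein staining read spectrophotometrically. Reported as percent growth of treated cells relative to untreated control cells.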

[3] = system: OVCAR-8; assay: Growth inhibition of human OVCAR8 cells assessed as cell growth at 10^-5 M after 48 hrs by sulforhodamine B assay; conditions: OVCAR-8, 48 h, read-out: Activity
How it was run: (§3)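 NCI 60-cell-line primary one-dose screen. Cells were exposed to a single 10^-5 M concentration for 48 h. The end point was sulforhodamine B protein staining, read spectrophotometrically. Results are reported as percent growth of treated cells relative to untreated control cells.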

[4] = system: IGROV-1; assay: Growth inhibition of human IGROV1 cells assessed as cell growth at 10^-5 M after 48 hrs by sulforhodamine B assay; conditions: IGROV-1, 48 h, read-out: Activity; how it was run: as §2
[5] = system: T47D; assay: Growth inhibition of human T47D cells after 48 hrs by sulforhodamine B assay
How it was run: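 NCI 60-cell panel, five concentrations (10-fold dilutions, 0.01–100 µM), 48 h continuous exposure; SRB protein stain read spectrophotometrically. Percent growth from time-zero, untreated-control and treated absorbances. GI50 is the concentration giving 50% lower net protein increase than control. Values beyond the tested range are reported as more or less than the highest or lowest concentration.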

[6] = system: K562; assay: Growth inhibition of human K562 cells after 48 hrs by sulforhodamine B assay; conditions: K562, 48 h; how it was run: as §1
[7] = system: PC-3; assay: Growth inhibition of human PC3 cells after 48 hrs by sulforhodamine B assay; conditions: PC-3, 48 h
How it was run: (§4)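 NCI five-dose screen on the full 60-cell-line panel. Cells were given 10-fold dilutions from 10^-4 to 10^-8 M with continuous 48 h exposure, and growth was read by SRB staining. Percent growth was taken from time-zero, control and treated absorbances. GI50, TGI and LC50 were then derived, the GI50 being the concentration that gives a 50% lower net protein increase than control.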

[8] = system: HCT-15; assay: Growth inhibition of human HCT15 cells after 48 hrs by sulforhodamine B assay; conditions: HCT-15, 48 h; how it was run: as §1
[9] = system: SF-539; assay: Growth inhibition of human SF539 cells assessed as cell growth at 10^-5 M after 48 hrs by sulforhodamine B assay; conditions: SF-539, 48 h, read-out: Activity; how it was run: as §3
[10] = system: DU-145; assay: Growth inhibition of human DU145 cells after 48 hrs by sulforhodamine B assay; conditions: DU-145, 48 h; how it was run: as §1
[11] = Growth inhibition of human HCC2998 cells after 48 hrs by sulforhodamine B assay; conditions: HCC 2998, 48 h; for CC50: read-out: LC50 (the source's name); how it was run: as §1
[12] = system: MDA-MB-435; assay: Growth inhibition of human MDA-MB-435 cells assessed as cell growth at 10^-5 M after 48 hrs by sulforhodamine B assay; conditions: MDA-MB-435, 48 h, read-out: Activity; how it was run: as §3
[13] = system: HOP-62; assay: Growth inhibition of human HOP62 cells assessed as cell growth at 10^-5 M after 48 hrs by sulforhodamine B assay; conditions: HOP-62, 48 h, read-out: Activity; how it was run: as §2
[14] = system: MOLT-4; assay: Growth inhibition of human MOLT4 cells after 48 hrs by sulforhodamine B assay; conditions: MOLT-4, 48 h; for CC50: read-out: LC50 (the source's name); how it was run: as §4
[15] = system: DU-145; assay: Growth inhibition of human DU145 cells assessed as cell growth at 10^-5 M after 48 hrs by sulforhodamine B assay; conditions: DU-145, 48 h, read-out: Activity; how it was run: as §2
[16] = system: RPMI-8226; assay: Growth inhibition of human RPMI8226 cells assessed as cell growth at 10^-5 M after 48 hrs by sulforhodamine B assay; conditions: RPMI-8226, 48 h, read-out: Activity; how it was run: as §3
[17] = system: NCI-H23; assay: Growth inhibition of human NCI-H23 cells after 48 hrs by sulforhodamine B assay; conditions: NCI-H23, 48 h; for CC50: read-out: LC50 (the source's name); how it was run: as §4
[18] = system: SF-295; assay: Growth inhibition of human SF295 cells assessed as cell growth at 10^-5 M after 48 hrs by sulforhodamine B assay; conditions: SF-295, 48 h, read-out: Activity; how it was run: as §3
[19] = system: HL-60(TB); assay: Growth inhibition of human HL-60(TB) cells after 48 hrs by sulforhodamine B assay; conditions: HL-60, 48 h; for CC50: read-out: LC50 (the source's name)
How it was run: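 NCI 60-panel five-dose screen: cells exposed continuously for 48 h to 10-fold dilutions from 10^-4 to 10^-8 M; SRB protein staining read spectrophotometrically. Percent growth from time-zero, untreated-control and treated absorbances; GI50 is the concentration giving 50% lower net protein increase than control.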

[20] = system: NCI-H460; assay: Growth inhibition of human NCI-H460 cells after 48 hrs by sulforhodamine B assay; conditions: NCI-H460, 48 h; for CC50: read-out: LC50 (the source's name); how it was run: as §4
[21] = system: COLO 205; assay: Growth inhibition of human COLO205 cells assessed as cell growth at 10^-5 M after 48 hrs by sulforhodamine B assay; conditions: COLO 205, 48 h, read-out: Activity; how it was run: as §2
[22] = system: MDA-MB-231; assay: Growth inhibition of human MDA-MB-231 cells after 48 hrs by sulforhodamine B assay; conditions: MDA-MB-231, 48 h; how it was run: as §1

O=C(CN1CCN(c2cc3c(cc2F)c(=O)c(C(=O)O)cn3C2CC2)CC1)Nc1ccc(C(=O)/C=C/c2ccccc2)cc1
GI50 [1]: 2.41 µM | LC50 (concentration giving 50% net cell kill) [1]: > 100 µM | growth at 10 µM [2]: 73.1% | growth at 10 µM [3]: 6.3% | growth at 10 µM [4]: 42.9% | GI50 [5]: 6.66 µM | LC50 (concentration killing 50% of the cells present at time zero) [5]: > 100 µM | TGI [5]: > 100 µM | GI50 [6]: 3.07 µM | LC50 (concentration giving 50% net cell kill) [6]: > 100 µM | TGI [6]: > 100 µM | GI50 [7]: 3.16 µM | LC50 [7]: > 100 µM | TGI [7]: > 100 µM | GI50 [8]: 3.68 µM | LC50 (concentration giving 50% net cell kill) [8]: > 100 µM | TGI [8]: > 100 µM | growth at 10 µM [9]: 26.2% | GI50 [10]: 3.74 µM | LC50 (concentration killing 50% of starting cells) [10]: > 100 µM | TGI [10]: > 100 µM | GI50 [11]: 39.6 µM | TGI [11]: > 100 µM | CC50 [11]: > 100 µM | growth at 10 µM [12]: 19.2% | growth at 10 µM [13]: 59.4% | GI50 [14]: 5.13 µM | TGI [14]: > 100 µM | CC50 [14]: > 100 µM | growth at 10 µM [15]: 43.1% | growth at 10 µM [16]: 2.45% | GI50 [17]: 2.48 µM | TGI [17]: 14.3 µM | CC50 [17]: > 100 µM | growth at 10 µM [18]: 15.2% | GI50 [19]: 9.44 µM | TGI [19]: > 100 µM | CC50 [19]: > 100 µM | GI50 [20]: 3.17 µM | TGI [20]: > 100 µM | CC50 [20]: > 100 µM | growth at 10 µM [21]: 108% | GI50 [22]: 1.84 µM | LC50 (50% lethal concentration) [22]: > 100 µM | TGI [22]: 5.13 µM

COc1cc(/C=C/C(=O)c2ccc(NC(=O)CN3CCN(c4cc5c(cc4F)c(=O)c(C(=O)O)cn5C4CC4)CC3)cc2)cc(OC)c1OC
GI50 [1]: 0.37 µM | LC50 (concentration giving 50% net cell kill) [1]: > 100 µM | TGI [1]: 2.14 µM | growth at 10 µM [2]: 57.2% | growth at 10 µM [3]: 4.74% | growth at 10 µM [4]: -1.19% | GI50 [5]: 2.4 µM | LC50 (concentration killing 50% of the cells present at time zero) [5]: > 100 µM | TGI [5]: > 100 µM | GI50 [6]: 0.27 µM | LC50 (concentration giving 50% net cell kill) [6]: > 100 µM | TGI [6]: > 100 µM | GI50 [7]: 0.56 µM | LC50 [7]: > 100 µM | TGI [7]: > 100 µM | GI50 [8]: 0.45 µM | LC50 (concentration giving 50% net cell kill) [8]: > 100 µM | TGI [8]: > 100 µM | growth at 10 µM [9]: -15.8% | GI50 [10]: 0.67 µM | LC50 (concentration killing 50% of starting cells) [10]: > 100 µM | TGI [10]: > 100 µM | GI50 [11]: 2.76 µM | TGI [11]: 11.4 µM | CC50 [11]: > 100 µM | growth at 10 µM [12]: -1.52% | growth at 10 µM [13]: 4.38% | GI50 [14]: 0.31 µM | CC50 [14]: > 100 µM | growth at 10 µM [15]: 2.17% | growth at 10 µM [16]: -18.8% | GI50 [17]: 0.56 µM | TGI [17]: 2.91 µM | CC50 [17]: 14.2 µM | growth at 10 µM [18]: -27.2% | GI50 [19]: 1.11 µM | TGI [19]: > 100 µM | CC50 [19]: > 100 µM | GI50 [20]: 0.37 µM | TGI [20]: 3.79 µM | CC50 [20]: > 100 µM | growth at 10 µM [21]: -12.8% | GI50 [22]: 0.51 µM | LC50 (50% lethal concentration) [22]: > 100 µM
